Measurements from article PMC4123937 (Molecular Pharmaceutics, 2014).

Test system: 4T1 mammary tumors
Type: in vivo, mouse (BALB/c)
Settings: Alexa546-pHLIP i.v., time points 2, 4, 24, 48 h
In short: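 Female BALB/c mice, s.c. 4T1 cells (8 × 10^5 cells/0.1 mL) in right flank; used at ~6 mm tumor diameter. Single tail-vein dose of 5 nmol (100 μL of 50 μM) Alexa546-labeled peptide in PBS. Necropsy at 2, 4, 24, 48 h; excised tumor, muscle, kidney, liver imaged immediately; mean fluorescence intensity quantified. Six mice per construct.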

For ACDDQNPWRAYLDLLFPTDTLLLDLLW [Var3], which “Time postinjection of maximal renal fluorescence signal” value (kidney) is on record?
The value was 24 h.

With ACEEQNPWARYLEWLFPTETLLLEL [Var7] as the sequence, how does the “Time postinjection of maximum fluorescence signal in tumor” value (4T1 tumor) read?
Its value is 4 h.
